Measurements: ChEMBL document CHEMBL4513216, “Probing the Open Global Health Chemical Diversity Library for Multistage-Active Starting Points for Next-Generation Antimalarials” (ACS Infect Dis, 2020)

Experiment: Toxicity liver stage against HepG2, at 10uM
Type: cell-based
Design: test concentration 10 uM, cell line HepG2-A16-CD81EGFP
Conditions: human, HepG2-A16-CD81EGFP cells; read-out: INHIBITION
Outline: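 Uninfected HepG2-A16-CD81EGFP cells, 3 × 10^3 per well, 1536-well, plated on prespotted compound at 10 μM final, parasite-free screening media added to match infected plates; puromycin 10 μM positive, DMSO 0.5% negative; run in parallel with 48 h PbLuc assay at 37 °C, 5% CO2; viability by CellTiter-Glo luminescence, normalized to controls.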

Row | Compound | cytotoxicity at 10 µM [%]
1 | CCCc1nc(CN(CC)Cc2ccc(O)c(C(=O)O)c2)no1 | -6.33
2 | CCCc1nc(C(=O)N(C)Cc2cc(CC)no2)cs1 | 6.75
3 | Cc1ccc(O)c(CNC2CCCN(Cc3noc(C4CC4)n3)C2)n1 (centres undefined) | -5.59
4 | OC(COCc1cccs1)Cn1cc(Cl)cn1 (centres undefined) | -0.574
5 | CC(C)N1CCO[C@H]2CN(C(=O)c3ccccn3)C[C@H]21 | -67.6
6 | CN(C)CC1CN(Cc2ccc3c(c2)OCO3)Cc2nccn2C1 (centres undefined) | -0.362
7 | CC(C)c1nccc(CN(C)Cc2cccc(-n3cccn3)c2)n1 | -2.44
8 | Cc1nnc2n1CC(CNCc1nc(-c3cccs3)no1)CC2 (centres undefined) | 10.1
9 | CN(Cc1nc(C2CC2)no1)C(=O)C1COc2ccccc2C1 (centres undefined) | -0.509
10 | O=C(c1ccco1)N1CC(S(=O)(=O)c2ccc(Cl)cc2)C1 | -2.02
11 | Cc1cc(N(C)CCCn2cccn2)nc(-c2cccnc2)n1 | 16.3
12 | CS(=O)(=O)NCC1CCCN(Cc2ccccc2F)C1 (centres undefined) | -3.65
13 | O=C1O[C@@H]2CN(C3CCOCC3)C[C@@H]2N1CCCc1ccc(F)cc1 | 5.77
14 | Cc1ccc(OCC(=O)NS(=O)(=O)c2cccnc2)cc1C | 4.36
15 | CCC(CO)N(Cc1cccnc1)C(=O)c1ccoc1C (centres undefined) | -0.0979
16 | CCc1nc2n(n1)CC(NCc1noc(-c3ccc(C)cc3)n1)CC2 (centres undefined) | -4.26
17 | CC(C)=CCN1C(=O)[C@@H]2CC[C@H]1CN(c1ncccc1C(N)=O)C2 | 6.13
18 | Cn1cnnc1SCc1cc2c(cc1Br)OCO2 | 6.44
19 | CC(C)C[C@@H]1N[C@H](C(=O)NC2CCOCC2)Cc2c[nH]c3cccc1c23 | 8.24
20 | CC(C)NC(=O)N1CCC[C@H]1C(=O)NCCCc1cccc(F)c1 | 4.27
21 | O=C(NC1CCCC1)c1nc2c(o1)CN(CCO)C2 | 13.2
22 | Cc1oncc1C(=O)N1CCC2(CC1)C(c1cnn(C)c1)CC(=O)N2C (centres undefined) | -75.6

Row | Compound | cytotoxicity at 10 µM [%]
23 | c1ccc(CCN2CCn3cc(Cn4cccn4)nc3C2)cc1 | -1.98
24 | c1cc(CNCc2ccc3c(c2)CCO3)cc(N2CCOCC2)n1 | 11.1
25 | Cc1ccc(N2C[C@H]3OCC[C@H]3[C@H](C(=O)NCc3ccco3)C2)nn1 | -67.4
26 | Cc1cnn(C2CCCN(C(=O)c3ccc(N4CCCC4)nn3)C2)c1 (centres undefined) | -2.38
27 | CN(C)CCN(CC1CCCO1)C(=O)Cc1cn2ccccc2n1 (centres undefined) | -2.96
28 | CCOc1ccc2[nH]c(=O)c(CN3CCCC(CO)(CO)C3)cc2c1 | 22.3
29 | c1ccc(-c2nc(CN3CCCC(Cn4cncn4)C3)cs2)cc1 (centres undefined) | -9.53
30 | CCOC(=O)[C@H]1[C@@H](O)C(=O)N(C)C12CCN(C(=O)CC(C)(C)C)CC2 | -4.1
31 | CN(Cc1csc(-c2ccccc2)n1)C(=O)CCNS(C)(=O)=O | 0.571
32 | CS(=O)(=O)N1CC2(CCN(C(=O)c3ccncc3)CC2)c2ccccc21 | 2.23
33 | CCC(C)NC(=O)Cc1c(C)nc2c(c1C)c(=O)[nH]n2C (centres undefined) | -11.4
34 | Cc1n[nH]cc1CNCC1(c2ccccc2Cl)CCOCC1 | 8.16
35 | CC(C)CCN1CCC2(CNS(=O)(=O)c3cccnc3O2)C1 (centres undefined) | 4.1
36 | c1cc(-c2ccc3c(c2)CCC32CCN(c3nncs3)CC2)ccn1 | 20.4
37 | CN(C)C[C@@H]1C[C@@H]2CN(C(=O)Cc3cccs3)CC[C@@H]2N1C | 0.375
38 | CNC(=O)[C@H]1C[C@H]2CN(C(=O)NC(C)C)C[C@@H]1O2 | -99.8
39 | CCNC(=O)c1cnc(Cc2ccc(F)cc2)s1 | 4.44
40 | O=C(NCc1nncn1C1CC1)C1(c2cccc(F)c2)CCOCC1 | -2.07
41 | NC(=O)c1nc(CN2CCOC(C(F)(F)F)C2)no1 (centres undefined) | -3.39
42 | O=C(c1ccncn1)N1CCC[C@]2(C[C@H](Oc3ncccc3F)CO2)C1 | -0.588
43 | CCCn1nnc2c(sc3nc(N4CCOCC4)c4c(c32)CCC4)c1=O | 1.74
44 | CC(C)NC1CCc2c(ccc(=O)n2CCN2CCOCC2)C1 (centres undefined) | 7.64

Row | Compound | cytotoxicity at 10 µM [%]
45 | Fc1cccc(CN2CCC(c3noc(-c4cnccn4)n3)CC2)c1F | -1.37
46 | CCN(Cc1ccc2c(c1)OCO2)C(=O)NC(C)Cn1cccn1 (centres undefined) | -2.5
47 | Cn1nc(-c2ccc(F)cc2)cc1C(=O)NCCn1ccnc1 | 3.68
48 | O=C(c1ncn2c1CNS(=O)(=O)c1ccccc1-2)N1CCCCCC1 | 9.79
49 | O=C(O)c1ccnc(SCC(F)(F)F)c1 | -17.6
50 | O=C(CC1CC1)NCc1cn2c(n1)CN(C(=O)C1CCOCC1)CC2 | -73.2
51 | CSc1ccccc1C(C(=O)O)N1CCN(Cc2ccccn2)CC1 (centres undefined) | -36.2
52 | Cn1cc(CN2CCn3c(CNC(=O)c4cccn4C)cnc3C2)cn1 | -3.47
53 | c1nc(CNC2CCOCC2)c2n1CCCN(CC1CC1)C2 | -69.1
54 | NCc1cccc(NC(=O)CCN2CCOCC2)c1 | -0.509
55 | COc1ccc(-c2c[nH]c(C3CC(=O)N(CC(C)C)C3)n2)cc1 (centres undefined) | 5.35
56 | O=C(CC1CC1)N1CCC2(COCc3cnc(-c4cccnc4)nc32)C1 (centres undefined) | -106
57 | Cc1c(Br)cccc1C(=O)NC(C)CN1CCCC1=O (centres undefined) | -1.58
58 | Cc1ccsc1C(=O)N1CCCN(Cc2cscn2)CC1 | -12.4
59 | O=c1[nH][nH]cc1-c1ccnc(NCCCN2CCOCC2)n1 | 3.27
60 | Cc1ccc(CCN2CCC(N(C)Cc3noc(C4CC4)n3)C2)cc1 (centres undefined) | -8.31
61 | Cc1noc(C2CCCN(Cn3cc(Br)cn3)C2)n1 (centres undefined) | -3.67
62 | Cc1cc(CN2C[C@@H]3CC[C@H]2CN(C2Cc4ccccc4C2)C3)on1 | 1.58
63 | CCOCC(O)CN1CCN(C(=O)Cc2ccc3c(c2)CCC3)CC1 (centres undefined) | -15.5
64 | CCc1nc(CN2CCCC(N(C)CCn3cccn3)C2)no1 (centres undefined) | -11.5
65 | O=C(Nc1cnccn1)[C@H]1CC[C@@H]2[C@@H](CCN2Cc2ccoc2)O1 | 8.86
66 | O=C1NCCN1C1CCN(Cc2nc(-c3ccc(F)cc3)no2)CC1 | 44.1

Row | Compound | cytotoxicity at 10 µM [%]
67 | Cc1ccc2nc(CNc3ccccc3C(=O)NC3CC3)cn2c1 | 3.16
68 | CC(C)NS(=O)(=O)c1cc(C(=O)O)cc(-c2ccccc2F)c1 | -7.56
69 | CCC[C@@H]1CN(c2ncnc3sccc23)C[C@H]1C(=O)O | 1.96
70 | CCn1ccc(-c2cc(C(=O)O)n3ncc(Br)c3n2)n1 | -4.81
71 | Cc1nc(C(=O)N2CCN(S(C)(=O)=O)[C@@H]3CS(=O)(=O)C[C@@H]32)cs1 | -9.19
72 | Fc1ccc(CN2CCCC2Cn2cccn2)c2ncccc12 (centres undefined) | -5.11
73 | Cc1nc(C2CCCN2CCc2cccs2)no1 (centres undefined) | 10.4
74 | CCc1cn[nH]c1C1CCN(C(=O)c2cc(C#N)c(=O)[nH]c2C)CC1 | 2.39
75 | CNC(=O)NC(=O)C(C)N1CCN(c2ccc(C#N)cc2F)CC1 (centres undefined) | 2.83
76 | CCc1nc(C2CCCN(C(=O)c3c(C)noc3C)C2)no1 (centres undefined) | -12.8
77 | CCc1nc(CC(=O)N2CCn3c(nnc3C(C)C)C2)cs1 | -6.72
78 | Cc1ncc(Cl)c(C(=O)N2CC(=O)N(C)c3ccccc32)n1 | 5.35
79 | CCS(=O)(=O)N1CCC2(CCCN(Cc3ccc(F)c(F)c3)C2=O)C1 (centres undefined) | 17.6
80 | COCc1cccc(NC(C)C(=O)N(C)Cc2cccc(F)c2)c1 (centres undefined) | 12.2
81 | CC(C)c1cc(C2CCCN2Cc2nc(-c3ccco3)no2)no1 (centres undefined) | -3.45
82 | NC(=O)c1cc(C2CCCN(CCc3ccc4c(c3)CCO4)C2)n[nH]1 (centres undefined) | -1.92
83 | CC(Cn1cccn1)NCc1csc(-c2ncccn2)n1 (centres undefined) | -14.7
84 | COCCN1CCC2(CC1)CC(c1cccnc1)CO2 (centres undefined) | -3.21
85 | O=C1COC2(CCN(Cc3cccs3)CC2)CN1c1ccsc1 | -125
86 | O=C1NCCCC12CCN(Cc1ccc(-c3ccccc3)s1)C2 (centres undefined) | 16.9
87 | CCC(CO)N(Cc1ccncc1)Cc1c[nH]nc1-c1ccc(F)cc1 (centres undefined) | -5.5
88 | CC(c1cccc(-c2nccn2CCc2ccccn2)c1)N(C)C (centres undefined) | 7.62

Row | Compound | cytotoxicity at 10 µM [%]
89 | O=C(CN1CCN(C(=O)c2cccc(-c3ccoc3)c2)CC1)C1CC1 | 0.504
90 | COc1ccc(CN2Cc3nnn(C)c3C(COCCN(C)C)C2)cc1 (centres undefined) | 5.26
91 | CC(=O)c1cc2c(=O)[nH]c(=O)n(C)c2nc1C | -2.89
92 | CCN(C)C[C@@H]1CN(C(=O)c2cc(C(F)(F)F)n[nH]2)C[C@@H]1CO | -12.1
93 | CN(Cc1ccccn1)C(=O)CNC(=O)N1CCc2ccccc2C1 | 2.8
94 | CCOC(=O)CN(C)Cc1cnc(C)s1 | 20.2
95 | CC(C)NC(=O)N[C@H]1C[C@@H](Cc2cc(CN3CCOCC3)on2)C1(C)C | -5.5
96 | Cc1cccc(CNC(=O)CC2CCN(S(C)(=O)=O)CC2)n1 | -1.57
97 | CN(CC(=O)N1CCCC1)C(=O)c1cccn1CCc1ccccc1 | 6.99
98 | CCc1cnc(C)nc1NCCN1CCCC(C(N)=O)C1 (centres undefined) | -2.54
99 | O=C(c1ccco1)N1CCO[C@@H]2CN(CC3CC3)CC[C@@H]2C1 | -67.9
100 | CC(C)c1n[nH]c(C2CN(C(=O)c3cc4c(s3)CCC4)CCO2)n1 (centres undefined) | -11
101 | CC(C)c1cc(C2CCCN2C(=O)c2cn3ccsc3n2)no1 (centres undefined) | -2.33
102 | CSc1ccc2cc(CN(C)CCc3cn[nH]c3)c(=O)[nH]c2c1 | -7.23
103 | COc1ncccc1C(Cc1ccsc1)NC(=O)Cn1cccnc1=O (centres undefined) | -5.47
104 | CCOC(=O)[C@]12CCCN(Cc3ccsc3)C[C@H]1CN(CCOC)C2 | -127
105 | CCOC(=O)c1coc(N2CCN(Cc3cccc(OC)c3)C(=O)C2)n1 | -1.83
106 | CCN(C)C(=O)c1cccc(S(=O)(=O)NCCc2csc(N)n2)c1 | -45.2
107 | CCS(=O)(=O)CCNC(=O)C1(c2cccc(Cl)c2)CC1 | -4
108 | c1ccc(OCCN2CCC(c3cnccn3)CC2)cc1 | 7.56
109 | O=C(NCc1cn2cccnc2n1)C1CC(=O)N(Cc2ccccn2)C1 (centres undefined) | 2.69
